target: T1, Renin (Homo sapiens, UniProt P00797); assay: Inhibition of human renin
T1 sequence (P00797 whole entry): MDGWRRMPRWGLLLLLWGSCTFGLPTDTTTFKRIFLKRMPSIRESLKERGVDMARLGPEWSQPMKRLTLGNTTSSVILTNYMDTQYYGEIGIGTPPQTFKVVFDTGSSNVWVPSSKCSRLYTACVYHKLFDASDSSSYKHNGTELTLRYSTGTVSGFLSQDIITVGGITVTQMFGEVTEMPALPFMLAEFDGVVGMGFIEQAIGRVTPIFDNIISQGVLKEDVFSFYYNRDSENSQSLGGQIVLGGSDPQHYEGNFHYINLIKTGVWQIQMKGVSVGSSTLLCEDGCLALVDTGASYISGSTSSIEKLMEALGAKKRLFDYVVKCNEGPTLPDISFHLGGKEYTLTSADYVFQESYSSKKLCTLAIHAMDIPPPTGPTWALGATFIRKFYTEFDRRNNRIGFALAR

Row | IC50 | SMILES
1 | 3200 nM | COC(=O)[C@H](CC(C)C)NC(=O)C(Cc1c[nH]c2ccccc12)NC(=O)[C@H](CCCCN)N1C(=O)CC[C@H](NC(=O)OCc2ccccc2)C(=O)N[C@@H](Cc2ccccc2)C1=O (stereo in doubt)
2 | 31000 nM | COC(=O)[C@H](CC(C)C)NC(=O)C(Cc1c[nH]c2ccccc12)NC(=O)[C@H](CCCCN)NC(=O)[C@H](Cc1ccccc1)NC(=O)OCc1ccccc1 (stereo in doubt)
3 | 2300 nM | CC(C)CCNC(=O)C(Cc1c[nH]c2ccccc12)NC(=O)[C@H](CCCCN)N1C(=O)COCC(=O)N[C@@H](Cc2ccccc2)C1=O (stereo in doubt)
4 | 2740 nM | CC(C)CCNC(=O)C(Cc1c[nH]c2ccccc12)NC(=O)[C@H](CCCCN)N1C(=O)CN[C@H](Cc2ccccc2)C(=O)N[C@@H](Cc2ccccc2)C1=O (stereo in doubt)
5 | 1500 nM | CC(C)CCNC(=O)C(Cc1c[nH]c2ccccc12)NC(=O)[C@H](CCCCN)N1C(=O)C(c2ccccc2)CCC(=O)N[C@@H](Cc2ccccc2)C1=O (stereo in doubt)
6 | 40000 nM | COC(=O)[C@H](CC(C)C)NC(=O)C(Cc1c[nH]c2ccccc12)NC(=O)[C@H](CSCNC(C)=O)NC(=O)[C@H](Cc1ccccc1)NC(=O)OC(C)(C)C (stereo in doubt)
7 | 240 nM | CC(C)CC(C)CNC(=O)C(Cc1c[nH]c2ccccc12)NC(=O)[C@H](CCCCN)N1C(=O)CC(C)CC(=O)N[C@@H](Cc2ccccc2)C1=O (stereo in doubt)
8 | 1400 nM | CCC(C)CNC(=O)C(Cc1c[nH]c2ccccc12)NC(=O)[C@H](CCCCN)N1C(=O)[C@H](Cc2ccccc2)NC(=O)CCC(C)(C)C1=O (stereo in doubt)
9 | 750 nM | CC(C)CCNC(=O)C(Cc1c[nH]c2ccccc12)NC(=O)[C@H](CCCCN)N1C(=O)CN[C@@H](Cc2ccccc2)C(=O)N[C@@H](Cc2ccccc2)C1=O (stereo in doubt)

target: T2, Renin (Homo sapiens) (UniProt P00797); assay: Percent inhibition against human renin at the concentration of 10 uM
T2 sequence (whole entry): T1 sequence (P00797 whole entry)

Row | inhibition | SMILES
10 | 53% | CC(C)CCNC(=O)C(Cc1c[nH]c2ccccc12)NC(=O)[C@H](CCCCN)N1C(=O)CCC(=O)N[C@@H](Cc2ccccc2)C1=O (stereo in doubt)
11 | 45% | CC[C@H](C)[C@@H]1NCC(=O)N([C@@H](CCCCN)C(=O)NC(Cc2c[nH]c3ccccc23)C(=O)NCCC(C)C)C(=O)[C@H](Cc2ccccc2)NC1=O (stereo in doubt)
12 | 58% | CC[C@@H](C)[C@@H]1NCC(=O)N[C@@H](Cc2ccccc2)C(=O)N([C@@H](CCCCN)C(=O)NC(Cc2c[nH]c3ccccc23)C(=O)NCCC(C)C)C1=O (stereo in doubt)

target: T2, Renin (Homo sapiens); assay: Percent inhibition against human renin at the concentration of 100 uM
In short: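 Each compound was tested twice at 100 µM against partially purified human renal renin with human plasma angiotensinogen in pH 7.0 phosphate buffer with protease inhibitors and 1% DMSO, for 120 min at 30 °C. Angiotensin I generation was quantified by radioimmunoassay and expressed as percent inhibition of the vehicle control rate.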

Row | SMILES | inhibition
13 | CC(C)CCNC(=O)C(Cc1c[nH]c2ccccc12)NC(=O)[C@H](CCCCN)N1C(=O)[C@H](Cc2ccccc2)NCC(=O)N[C@@H](Cc2ccccc2)C1=O (stereo in doubt) | 52%
14 | CCC(C)CNC(=O)C(Cc1c[nH]c2ccccc12)NC(=O)[C@H](CCCCN)N1C(=O)CC(C)(C)CC(=O)N[C@@H](Cc2ccccc2)C1=O (stereo in doubt) | 63%
15 | CC(C)CCNC(=O)C(Cc1c[nH]c2ccccc12)NC(=O)[C@H](CCCCN)N1C(=O)[C@H](Cc2ccccc2)NC(=O)CN[C@H](Cc2ccccc2)C1=O (stereo in doubt) | 57%

The remaining lines, values ahead:

Row | inhibition | SMILES
16 | 66% | CC(C)CCNC(=O)C(Cc1c[nH]c2ccccc12)NC(=O)[C@H](CCCCN)N1C(=O)CSCC(=O)N[C@@H](Cc2ccccc2)C1=O (stereo in doubt)
17 | 88% | CC(C)CCNC(=O)C(Cc1c[nH]c2ccccc12)NC(=O)[C@H](CCCCN)N1C(=O)CN[C@H](CC(C)C)C(=O)N[C@@H](Cc2ccccc2)C1=O (stereo in doubt)
18 | 84% | CC[C@H](C)[C@@H]1NCC(=O)N([C@@H](CCCCN)C(=O)NC(Cc2c[nH]c3ccccc23)C(=O)NCCC(C)C)C(=O)[C@H](Cc2ccccc2)NC1=O (stereo in doubt)

target: T2, Renin (Homo sapiens); assay: Percent inhibition against human renin at the concentration of 1 uM

Row | inhibition | SMILES
19 | 10% | CC(C)CCNC(=O)C(Cc1c[nH]c2ccccc12)NC(=O)[C@H](CCCCN)N1C(=O)CN[C@H](CC(C)C)C(=O)N[C@@H](Cc2ccccc2)C1=O (stereo in doubt)
